Measured values published in ChEMBL document CHEMBL4152308, “Synthesis and biological evaluation of novel 2-oxo-1,2-dihydroquinoline-4-carboxamide derivatives for the treatment of esophageal squamous cell carcinoma” (Eur J Med Chem, 2018).
pIC50: −log10 of the molar value. Values belong to the molecule of their own block, whether it stands above or below them. Activity calls are given as the source filed them. No cut-off for these calls is given here.

Assays:
[1] = test system: KYSE-410; assay: Antiproliferative activity against human KYSE410 cells after 72 hrs by MTT assay; assay type: functional, cell-based; conditions: KYSE-410, 72 h
In short: (§1)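 Cells grown as monolayers at 37 °C, 5% CO2, mycoplasma-checked, in exponential phase. Cells seeded in 96-well plates, 24 h attachment, then compound added for 72 h. MTT 0.3 mg/mL for 3 h at 37 °C, DMSO solubilization, absorbance at 570 nm. Inhibition = (1 − A/C) × 100%. IC50 from log(concentration) vs % inhibition plot; triplicate wells, SD from ≥3 independent experiments.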

[2] = test system: KYSE-70 cell line; assay: Antiproliferative activity against human KYSE-70 cells after 72 hrs by MTT assay; assay type: functional, cell-based; conditions: KYSE-70, 72 h; in short: as §1
[3] = test system: KYSE-410; assay: Induction of autophagy in human KYSE410 cells assessed as increase in LC3B level at 10 to 50 uM after 24 hrs by Western blot analysis; assay type: functional, cell-based
In short: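 Cells treated 24 h at indicated concentrations, with bafilomycin for induced-LC3B readouts. Lysis in RIPA with protease inhibitors, BCA protein assay, samples heated 5 min at 100 °C. Equal protein run on 15% SDS-PAGE, transferred to PVDF. Anti-LC3B primary overnight at 4 °C, GAPDH as loading control, anti-rabbit secondary, TBST washes.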

[4] = test system: OVCAR-8; assay: Antiproliferative activity against human OVCAR8 cells after 72 hrs by MTT assay; assay type: functional, cell-based; conditions: OVCAR-8, 72 h; in short: as §1
[5] = test system: KYSE-410; assay: Cell cycle arrest in human KYSE410 cells assessed as accumulation at G2 phase at 5 uM after 24 to 48 hrs by propidium iodide staining based flow cytometry (reference value: 12.2%); assay type: functional
[6] = test system: KYSE-410; assay: Cell cycle arrest in human KYSE410 cells assessed as accumulation at G1 phase at 5 uM after 24 to 48 hrs by propidium iodide staining based flow cytometry (reference value: 65.4%); assay type: functional
[7] = test system: KYSE-410; assay: Cell cycle arrest in human KYSE410 cells assessed as accumulation at S phase at 5 uM after 24 to 48 hrs by propidium iodide staining based flow cytometry (reference value: 22.3%); assay type: functional
[8] = test system: KYSE-410; assay: Cell cycle arrest in human KYSE410 cells assessed as accumulation at G1 phase at 1 uM after 24 to 48 hrs by propidium iodide staining based flow cytometry (reference value: 65.4%); assay type: functional
[9] = test system: KYSE-410; assay: Cell cycle arrest in human KYSE410 cells assessed as accumulation at G2 phase at 1 uM after 24 to 48 hrs by propidium iodide staining based flow cytometry (reference value: 12.2%); assay type: functional
[10] = test system: SK-OV-3; assay: Antiproliferative activity against human SKOV3 cells after 72 hrs by MTT assay; assay type: functional, cell-based; conditions: SK-OV-3, 72 h; in short: as §1
[11] = test system: MIA PaCa-2; assay: Antiproliferative activity against human MIAPaCa2 cells after 72 hrs by MTT assay; assay type: functional, cell-based; conditions: MIA PaCa-2, 72 h; in short: as §1
[12] = test system: KYSE-410; assay: Cell cycle arrest in human KYSE410 cells assessed as accumulation at S phase at 1 uM after 24 to 48 hrs by propidium iodide staining based flow cytometry (reference value: 22.3%); assay type: functional

Structure (SMILES): O=C(Nc1ccc(Cl)cc1)c1cc(=O)[nH]c2cc(Br)ccc12
- pIC50 [1]: < 4.70
- pIC50 [2]: < 4.70

Structure (SMILES): CCN(CC)CCCC(C)Nc1ccc(NC(=O)c2cc(=O)[nH]c3cc(F)ccc23)cc1F (stereo not drawn)
- Activity [3]: Active
- pIC50 [1]: < 4.70
- pIC50 [2]: < 4.70

Structure (SMILES): O=C(Nc1cc(F)ccc1F)c1cc(=O)[nH]c2cc(Br)ccc12
- pIC50 [1]: < 4.70
- pIC50 [2]: < 4.70

Structure (SMILES): O=C(Nc1ccc(F)cc1)c1ccnc2cc(Br)ccc12
- pIC50 [1]: < 4.70
- pIC50 [2]: < 4.70

Structure (SMILES): CC(=O)c1ccc(-c2ccc3c(C(=O)Nc4cccc(F)c4)cc(=O)[nH]c3c2)cc1
- pIC50 [1]: < 4.70
- pIC50 [2]: < 4.70

Structure (SMILES): O=C(c1ccnc2cc(Br)ccc12)N1CCCCC1
- pIC50 [1]: < 4.70
- pIC50 [2]: < 4.70

- pIC50 [4]: 4.87
- pIC50 [10]: 5.17
- pIC50 [11]: 5.35
Structure (SMILES): O=C(Nc1cccc(F)c1)c1cc(=O)[nH]c2cc(-c3ccsc3)ccc12
- pIC50 [1]: 5.37
- Activity [5]: 54.9%
- Activity [6]: 22.6%
- Activity [7]: 22.4%
- pIC50 [2]: 5.29
- Activity [8]: 63.6%
- Activity [9]: 14.7%
- Activity [12]: 21.7%

Structure (SMILES): COc1cccc(NC(=O)c2cc(=O)[nH]c3cc(Br)ccc23)c1
- pIC50 [1]: < 4.70
- pIC50 [2]: < 4.70

Structure (SMILES): O=C(Nc1cccc(Cl)c1)c1cc(=O)[nH]c2cc(Br)ccc12
- pIC50 [1]: < 4.70
- pIC50 [2]: < 4.70

- pIC50 [4]: 4.65
- pIC50 [10]: 4.78
- pIC50 [11]: 4.71
Structure (SMILES): O=C(Nc1cccc(F)c1)c1cc(=O)[nH]c2cc(-c3ccc(F)cc3)ccc12
- pIC50 [1]: 4.99
- pIC50 [2]: 5.48

Structure (SMILES): O=C(Nc1cccc(F)c1)c1cc(=O)[nH]c2cc(-c3ccc(F)nc3)ccc12
- pIC50 [1]: < 4.70
- pIC50 [2]: < 4.70

Structure (SMILES): O=C(Nc1cc(F)cc(F)c1)c1cc(=O)[nH]c2cc(Cl)ccc12
- pIC50 [1]: 4.96
- pIC50 [2]: 5.05

Structure (SMILES): CC(C)(C)c1ccc(-c2ccc3c(C(=O)Nc4cccc(F)c4)cc(=O)[nH]c3c2)cc1
- pIC50 [1]: < 4.70
- pIC50 [2]: < 4.70

Structure (SMILES): O=C(Nc1cccc(C(F)(F)F)c1)c1cc(=O)[nH]c2cc(Br)ccc12
- pIC50 [1]: < 4.70
- pIC50 [2]: < 4.70

Structure (SMILES): COc1cccc2c(C(=O)Nc3cc(F)cc(F)c3)cc(=O)[nH]c12
- pIC50 [1]: < 4.70
- pIC50 [2]: < 4.70

Structure (SMILES): O=C(Nc1ccc(F)cc1F)c1cc(=O)[nH]c2cc(Br)ccc12
- pIC50 [1]: < 4.70
- pIC50 [2]: < 4.70

Structure (SMILES): O=C(Nc1cccc(F)c1)c1cc(=O)n(O)c2ccccc12
- pIC50 [1]: < 4.70
- pIC50 [2]: < 4.70

Structure (SMILES): COc1ccccc1NC(=O)c1ccnc2cc(Br)ccc12
- pIC50 [1]: < 4.70
- pIC50 [2]: < 4.70

Structure (SMILES): COc1ccc2c(C(=O)Nc3cc(F)cc(F)c3)cc(=O)[nH]c2n1
- pIC50 [1]: < 4.70
- pIC50 [2]: < 4.70

Structure (SMILES): O=C(Nc1cccc(F)c1)c1cc(=O)[nH]c2cc(-c3ccc(F)c(CO)c3)ccc12
- pIC50 [1]: < 4.70
- pIC50 [2]: < 4.70

Structure (SMILES): O=C(c1cc(=O)[nH]c2cc(Br)ccc12)N1CCCCC1
- pIC50 [1]: < 4.70
- pIC50 [2]: < 4.70

Structure (SMILES): C=Cc1ccc2c(C(=O)Nc3cccc(F)c3)cc(=O)[nH]c2c1
- pIC50 [1]: 4.87
- pIC50 [2]: 5.01

Structure (SMILES): O=C(Nc1cccc(F)c1)c1cc(=O)[nH]c2cc(-c3ccccc3F)ccc12
- pIC50 [1]: < 4.70
- pIC50 [2]: < 4.70

Structure (SMILES): COc1ccc(NC(=O)c2cc(=O)[nH]c3cc(Br)ccc23)cc1
- pIC50 [1]: < 4.70
- pIC50 [2]: < 4.70

Structure (SMILES): O=C(Nc1cc(F)cc(F)c1)c1cc(=O)[nH]c2cc(O)ccc12
- pIC50 [1]: < 4.70
- pIC50 [2]: < 4.70

Structure (SMILES): O=C(Nc1cccc(F)c1)c1cc(=O)[nH]c2cc(-c3ccncc3)ccc12
- pIC50 [1]: < 4.70
- pIC50 [2]: < 4.70

Structure (SMILES): CCN(CC)CCCC(C)Nc1ccc2c(C(=O)Nc3cccc(F)c3)cc(=O)[nH]c2c1 (stereo not drawn)
- Activity [3]: Active
- pIC50 [1]: < 4.70
- pIC50 [2]: < 4.70
